{
  "source": "ChEMBL document CHEMBL3045285",
  "about": "“Synthesis and insecticidal activities of novel anthranilic diamides containing modified N-pyridylpyrazoles” (2010)",
  "assay_type_in_all_cases": "functional",
  "key": {"Mythimna separata [1]": {"tested_on": "Mythimna separata", "assay": "Insecticidal activity against fourth-instar larval stage of Mythimna separata (Oriental armyworm) in compound pretreated Zea mays L. Tangyu 10 leaves assessed as mortality at 5 mg/l at 25 +/-1 degC after 2 days", "method_in_brief": "(§1)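 Greenhouse-reared fourth-instar oriental armyworm larvae. Corn (Tangyu 10) leaves laid on moist filter paper in Petri dishes, sprayed with test solution (200 mg/L solution diluted in distilled water), then air-dried. Ten larvae per dish. Held at 25 ± 1 °C; mortality scored dead/alive 2 days post-treatment. Triplicate treatments, Abbott-corrected, 0–100 scale.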"}, "Mythimna separata [2]": {"tested_on": "Mythimna separata", "assay": "Insecticidal activity against fourth-instar larval stage of Mythimna separata (Oriental armyworm) in compound pretreated Zea mays L. Tangyu 10 leaves assessed as mortality at 10 mg/l at 25 +/-1 degC after 2 days", "method_in_brief": "as §1"}, "Mythimna separata [3]": {"tested_on": "Mythimna separata", "assay": "Insecticidal activity against fourth-instar larval stage of Mythimna separata (Oriental armyworm) in compound pretreated Zea mays L. Tangyu 10 leaves assessed as mortality at 20 mg/l at 25 +/-1 degC after 2 days", "method_in_brief": "as §1"}, "Mythimna separata [4]": {"tested_on": "Mythimna separata", "assay": "Insecticidal activity against fourth-instar larval stage of Mythimna separata (Oriental armyworm) in compound pretreated Zea mays L. Tangyu 10 leaves assessed as mortality at 50 mg/l at 25 +/-1 degC after 2 days", "method_in_brief": "as §1"}, "Mythimna separata [5]": {"tested_on": "Mythimna separata", "assay": "Insecticidal activity against fourth-instar larval stage of Mythimna separata (Oriental armyworm) in compound pretreated Zea mays L. Tangyu 10 leaves assessed as mortality at 100 mg/l at 25 +/-1 degC after 2 days", "method_in_brief": "as §1"}, "Mythimna separata [6]": {"tested_on": "Mythimna separata", "assay": "Insecticidal activity against fourth-instar larval stage of Mythimna separata (Oriental armyworm) in compound pretreated Zea mays L. Tangyu 10 leaves assessed as mortality at 200 mg/l at 25 +/-1 degC after 2 days", "method_in_brief": "as §1"}, "Plutella xylostella [7]": {"tested_on": "Plutella xylostella", "assay": "Insecticidal activity against second-instar larval stage of Plutella xylostella (diamondback moth) in cabbage leaves assessed as mortality at 25 +/-1 degC treated for 3 secs before larva infestation measured after 2 days by leaf-dip method", "settings": "48 h", "method_in_brief": "(§2)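 Greenhouse-reared diamondback moth larvae tested by leaf-dip method at 25 ± 1 °C. Test solution made at 200 mg/L, then diluted with distilled water to working concentrations. Mortality scored dead/alive, corrected with Abbott's formula and expressed on a 0–100 scale.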"}, "Plutella xylostella [8]": {"tested_on": "Plutella xylostella", "assay": "Insecticidal activity against second-instar larval stage of Plutella xylostella (diamondback moth) in cabbage leaves assessed as mortality at 0.125 mg/l at 25 +/-1 degC treated for 3 secs before larva infestation measured after 2 days by leaf-dip method", "settings": "48 h", "method_in_brief": "as §2"}, "Plutella xylostella [9]": {"tested_on": "Plutella xylostella", "assay": "Insecticidal activity against second-instar larval stage of Plutella xylostella (diamondback moth) in cabbage leaves assessed as mortality at 0.25 mg/l at 25 +/-1 degC treated for 3 secs before larva infestation measured after 2 days by leaf-dip method", "settings": "48 h", "method_in_brief": "as §2"}, "Plutella xylostella [10]": {"tested_on": "Plutella xylostella", "assay": "Insecticidal activity against second-instar larval stage of Plutella xylostella (diamondback moth) in cabbage leaves assessed as mortality at 0.5 mg/l at 25 +/-1 degC treated for 3 secs before larva infestation measured after 2 days by leaf-dip method", "settings": "48 h", "method_in_brief": "as §2"}, "Plutella xylostella [11]": {"tested_on": "Plutella xylostella", "assay": "Insecticidal activity against second-instar larval stage of Plutella xylostella (diamondback moth) in cabbage leaves assessed as mortality at 1 mg/l at 25 +/-1 degC treated for 3 secs before larva infestation measured after 2 days by leaf-dip method", "settings": "48 h", "method_in_brief": "as §2"}, "Plutella xylostella [12]": {"tested_on": "Plutella xylostella", "assay": "Insecticidal activity against second-instar larval stage of Plutella xylostella (diamondback moth) in cabbage leaves assessed as mortality at 2.5 mg/l at 25 +/-1 degC treated for 3 secs before larva infestation measured after 2 days by leaf-dip method", "settings": "48 h", "method_in_brief": "as §2"}, "Plutella xylostella [13]": {"tested_on": "Plutella xylostella", "assay": "Insecticidal activity against second-instar larval stage of Plutella xylostella (diamondback moth) in cabbage leaves assessed as mortality at 5 mg/l at 25 +/-1 degC treated for 3 secs before larva infestation measured after 2 days by leaf-dip method", "settings": "48 h", "method_in_brief": "as §2"}, "Plutella xylostella [14]": {"tested_on": "Plutella xylostella", "assay": "Insecticidal activity against second-instar larval stage of Plutella xylostella (diamondback moth) in cabbage leaves assessed as mortality at 10 mg/l at 25 +/-1 degC treated for 3 secs before larva infestation measured after 2 days by leaf-dip method", "settings": "48 h", "method_in_brief": "as §2"}, "Plutella xylostella [15]": {"tested_on": "Plutella xylostella", "assay": "Insecticidal activity against second-instar larval stage of Plutella xylostella (diamondback moth) in cabbage leaves assessed as mortality at 20 mg/l at 25 +/-1 degC treated for 3 secs before larva infestation measured after 2 days by leaf-dip method", "settings": "48 h", "method_in_brief": "as §2"}, "Mythimna separata [16]": {"tested_on": "Mythimna separata", "assay": "Insecticidal activity against fourth-instar larval stage of Mythimna separata (Oriental armyworm) in compound pretreated Zea mays L. Tangyu 10 leaves assessed as mortality at 2.5 mg/l at 25 +/-1 degC after 2 days", "method_in_brief": "as §1"}},
  "data": [
    {"smiles": "CNC(=O)c1cc(Cl)cc(C)c1NC(=O)c1cc(Br)nn1-c1ncccc1Cl", "note": "[CHLORANTRANILIPROLE]", "values": [
      {"measurement": "mortality at 5 µg/mL", "setting": "Mythimna separata [1]", "result": 100, "unit": "%"},
      {"measurement": "mortality at 10 µg/mL", "setting": "Mythimna separata [2]", "result": 100, "unit": "%"},
      {"measurement": "mortality at 20 µg/mL", "setting": "Mythimna separata [3]", "result": 100, "unit": "%"},
      {"measurement": "mortality at 50 µg/mL", "setting": "Mythimna separata [4]", "result": 100, "unit": "%"},
      {"measurement": "mortality at 100 µg/mL", "setting": "Mythimna separata [5]", "result": 100, "unit": "%"},
      {"measurement": "mortality at 200 µg/mL", "setting": "Mythimna separata [6]", "result": 100, "unit": "%"},
      {"measurement": "LC50", "setting": "Plutella xylostella [7]", "result": 3.8, "unit": "µg/mL"},
      {"measurement": "mortality at 0.125 µg/mL", "setting": "Plutella xylostella [8]", "result": 100, "unit": "%"},
      {"measurement": "mortality at 0.25 µg/mL", "setting": "Plutella xylostella [9]", "result": 100, "unit": "%"},
      {"measurement": "mortality at 0.5 µg/mL", "setting": "Plutella xylostella [10]", "result": 100, "unit": "%"},
      {"measurement": "mortality at 1 µg/mL", "setting": "Plutella xylostella [11]", "result": 100, "unit": "%"},
      {"measurement": "mortality at 2.5 µg/mL", "setting": "Plutella xylostella [12]", "result": 100, "unit": "%"},
      {"measurement": "mortality at 5 µg/mL", "setting": "Plutella xylostella [13]", "result": 100, "unit": "%"},
      {"measurement": "mortality at 10 µg/mL", "setting": "Plutella xylostella [14]", "result": 100, "unit": "%"},
      {"measurement": "mortality at 20 µg/mL", "setting": "Plutella xylostella [15]", "result": 100, "unit": "%"},
      {"measurement": "mortality at 2.5 µg/mL", "setting": "Mythimna separata [16]", "result": 100, "unit": "%"}
    ]}
  ]
}
